Measurements gathered from unrelated publications.
Each line is one published result; the experiments were not run side by side.
Cell line: SK-MEL-2
Effect on: cell growth or viability

COc1ccc(C(=O)/C=C/c2ccc(Cl)c(Cl)c2)cc1S(N)(=O)=O — GI50 (SRB; 48 h): 5.6 µM
O=C1NC(=NCc2cccs2)S/C1=C\c1ccc2ncccc2c1 — IC50: > 10 µM
COc1ccc(-c2ccc(-c3ccc(C(=N)N)nc3)s2)cc1 — GI50 (SRB): 2.05 µM
O=C1NCCc2[nH]c(-c3ccncc3)cc21 — IC50: > 10 µM
COc1ccc(-c2ccc(-c3ccc(C(=N)N)nc3)s2)cc1Cl — GI50 (SRB): 2.15 µM
O=C(c1c(F)ccc(NS(=O)(=O)N2CC[C@@H](F)C2)c1F)c1c[nH]c2ncc(-c3cnc(C4CC4)nc3)cc12 — IC50 (ATP luminescence; 72 h): > 20 µM
COc1ccc(C(=O)/C=C/c2ccccc2Br)cc1S(N)(=O)=O — GI50 (SRB; 48 h): 14.5 µM
COc1cccc(Oc2ccccc2NC(=O)CNC(=O)c2cccc3ccccc23)c1 — GI50 (SRB; 48 h): 0.182 µM
